The EternaBench riboswitch data

Test system: MS2 coat protein
Experiment: apparent Kd, MS2 coat protein; higher = weaker binding; RNA-MaP array; FMN 200 µM where present
Summary of the method: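 Apparent Kd: the median of filtered binding-curve fits from single clusters. Designs were transcribed on Illumina sequencing-chip clusters by stalled E. coli RNA polymerase and titrated with SNAP-549-labelled MS2 coat protein from 0.7 or 1.5 nM, doubling to 3 µM, in 100 mM Tris-HCl pH 7.5, 80 mM KCl, 4 mM MgCl2, BSA, DTT, yeast tRNA and Tween-20. Each series ran without and then with constant ligand, and green signal was normalised to red-channel RNA signal and control-cluster median Fmax.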

[1] = designed as: ON switch for flavin mononucleotide, no ligand
[2] = ligand present: flavin mononucleotide, designed as: ON switch for flavin mononucleotide
[3] = designed as: OFF switch for flavin mononucleotide, no ligand
[4] = ligand present: flavin mononucleotide, designed as: OFF switch for flavin mononucleotide

Row | Sequence | apparent Kd [1] [nM] | apparent Kd [2] [nM] | apparent Kd [3] [nM] | apparent Kd [4] [nM]
1 | ACAGAUGCUGACAUGAGGAUCACCCAUGUUAGAUUGUUAUGUCAGGAUAUUAUCUGGCAACCAGAUGAGAAGGGACCAUCUGUU | 15.6 | 7.31 | – | –
2 | UAAUUUAUACAGAAGGGAAACAUGAGGAUCACCCAUGACAUGAGGAUCACCCAUGUUUAAUUAUUUCAGGAUAUGUAAAAUAAU | 159 | 70.5 | – | –
3 | GUGUACAGAGGAUAUACAGGAGCUAGGAAACUAGCAACCUCACAUGAGGAUCACCCAUGUAGAAGGCUGUACAC | – | – | 251 | 66.7
4 | UUAUGUUAUGUAGGAUAUCAUUAGAUUUGUAAUUUAAUUGUUAUUUAGAUUUGAGAAGGACAUUUACAUGAGGAUCACCCAUGU | – | – | 14.8 | 11.7
5 | UUAAUGAAGUAAGGAUAUACAUGAGGAUUUCUCGUAGAAGGUACUAUACAUGAGGAUCACCCAUGUGCCGGUCAGAAGACUGGA | 433 | 274 | – | –
6 | AUCCGGAGUCAGGAUAUGUGGCUAAAGAUGCGCAUAGAAGGGAUUACAUGAGGAUCACCCAUGUGGCUUACAUG | – | – | 132 | 109
7 | GACAUUGGCAAGAAGGCAAACAUGAGGAUCACCCAUGUUCUGUAUGUAUUUUGAGGAUAUUGCCAAUGUAUGUGGAUCACCCAA | – | – | 8.91 | 10.1
8 | CUGGAAGUCACAGGAUAUCCGGACACAUGUCCAGGAGAAGGGUGAGUAGUUUCACAUGAGGAUCACCCAUGUGGCGGUUCCAGA | 264 | 21.2 | – | –
9 | ACUUGUUAUUUAAUCAUUGAAUUGUAGGAUAUACUUACAUGAGGAUCACCCAUGUUAACAUGGAUGUAGAAGGACAUCUCAUUU | – | – | 98.9 | 55.1
10 | GCCUCACAUGAGGAUCACCCAUGUCAGGAUAUCUCAGCCUCACAUCAAACAAGGCUUCAGAGAAGGGACGUAAA | – | – | 37.4 | 77.4
11 | GAGCGGGAAACAUGAGGAUCACCCAUGUAGUAAAUCCUCACGUAGGAUAUGCACACGAGAAGUGUGCAGAAGGGCGACCCGGUC | – | – | 79.6 | 183
12 | ACUAGAUGAGGAUAUGCAUGUUUUCGUGUUCUUCUAGAUUAACAUGAGGAUCACCCAUGUAGAAGGCGUCAUAU | – | – | 48.4 | 134
13 | CAGUACUGAGGAUAUACAUGAGGAUCACCCAUGUGUCCCUGCUAGGAAACUAGCAAUAGUAGAAGGCAGUACUG | – | – | 17.7 | 199
14 | GCCGGCUAAUGAGGAUAUGGCACCUUAUUGGUGCCAGAAGGCAUGUCAAUUGACAUGAGGAUCACCCAUGUAUUAUAGUUGGCG | 422 | 115 | – | –
15 | UCUCAGUCAGGAUAUCGUUAAUUUAAUUGUUUGUAUUAGUUCGAGAAGGGACAUGAGGAUCACCCAUGUACUCA | – | – | 34 | 94.6
16 | GGAAUGUCGGGAGGAUAUCCAAAUGUAUACAUAGGAGAAGGCCCGCACAUGAGGAUCACCCAUGUAAUAACGCGUGGCAUCUAC | – | – | 81.3 | 169
17 | UCCAAACAUGAGGAUCACCCAUGUGAGGAUAUGAUACUAUGUACUUCGGUACAUAGUAUCAGAAGGCACAUCCA | – | – | 13.6 | 22.2
18 | UAUCAAUUUAUGGGAUUAGAUUAUGAGGAUAUCAUUUUUUUAUACAUGAGGAUCACCCAUGUUUCUGAGAAGGCAUAAUUAAUA | 16.9 | 6.29 | – | –
19 | UCCUUGGAAGGAUAUCGAUAGGCUUACAUGAGGAUCACCCAUGUUGGGAUGUCUUUCUGUCGAGAAGGUUCGUUUU | – | – | 19.7 | 21.4
20 | UCCUUGUCCUGAGGAUAUCCGUAGUGACCGAAAGGAGAAGGCAGGACAUGAGGAUCACCCAUGUACCCAGAAAACGUGCAGAGU | – | – | 48.1 | 525
21 | GUGAGUAGUCAGGAUAUGCUGUACAAAAGUACAGCAGAAGGGAUUACAUGAGGAUCACCCAUGUUUUCUUCAUG | – | – | 83.5 | 564
22 | CGUAUGUGAGGAUAUGACAAUGGUAUCUUCGGAUACCAUUGUCAGAAGGUACAUGAGGAUCACCCAUGUAGAUC | – | – | 27.1 | 59.9
23 | AAAUAGUUAGGAUAUACAUGAGGAUCACCCAUGUGGACUUAUGGCGAUUAAUUUAGUGGUAGAAGGGACUAAAA | – | – | 37.2 | 47.6
24 | UUACUAUUACAGAAGGUUAAAUAAUAUAUAAAUGAAGGAUAUGUAACAUGAGGAUCACCCAUGUUUCACCCACAUGAGGAUCAU | – | – | 9.63 | 9.57

Row | Sequence | apparent Kd [1] [nM] | apparent Kd [2] [nM] | apparent Kd [3] [nM] | apparent Kd [4] [nM]
25 | CACAAGAAAGUCGAACCGCUAUCUAGAAGGACAACAUGACAACAUGAGGAUCACCCAUGUCAUAUGUAGGAUAUGGAUGGUGGG | – | – | 8.94 | 9.14
26 | GGUACUCAAAGAGUACCAAUACGAACAUGAGGAUCACCCAUGUAGGAUAUGCUACUCAAAGAGUAGCAGAAGGACAUGUGCCUA | – | – | 19.1 | 106
27 | UUUUUAUUUAUAGGAUAUGGAAACAUGAGGAUCACCCAUGUAUGAUAAGAUAAAUUAUGAUGUGGCCAGAAGGAUAUUAUUUUU | 31.3 | 43.7 | – | –
28 | ACAUGAGGAUCACCCAUGUAGAAUGAAGAAGGUACUAUAUAGAUAUACACCCUAUGUCUAUAUAGUAAGGAUAUUCUAAUAAUU | 6.45 | 6.35 | – | –
29 | UAAGUUGAGGAGAAGGGAGCACAUGAGGAUCACCCAUGUGGUUCUUUGUGCUCAGGAUAUCCAUGGAGCUCCGUCGAGUUCCAG | – | – | 56.7 | 16.6
30 | GGAUAGGACAGAGGAUAUACGUGCUAGCGAUACUAGCAAAAUUUCCUCACAUGAGGAUCACCCAUGUAGAAGGCUGUCCUAUCG | – | – | 15.7 | 427
31 | UGUGUGUGGCAGGAUAUUCCGGUCGUUGGUCGGGAAGAAGGGUCUACAUGAGGAUCACCCAUGUGACCGGUUGG | – | – | 25.6 | 26.2
32 | UCACGGUAUGUAGGAUAUGCAUAGCAUUGCUAUGCAGAAGGACAUGAGGAUCACCCAUGUAUGUAUUCCAUACAAAUCCCGUGU | – | – | 5.68 | 5.58
33 | AGUCUGCUAGGAUAUACAUGAGGAUCACCCAUGUCUAUCAAAAGACUAUUAACCUGGUGUAGAAGGAGCUUGUA | – | – | 11.1 | 12.5
34 | AUCGGGAUUACAUGAGGAUCACCCAUGUCAGAACGGGUAGUUAGAAGGUGCCAUUAGGGAGAGGGUAAGGAUAUAAUUUUUGGC | 14.6 | 12.8 | – | –
35 | UUCGUGCAGCUUAGCUGUACGCGUACAUGAGGAUCACCCAUGUAGGAUAUGGUAGGCUUUGCUUACUAGAAGGAUAGUGUGAUC | – | – | 215 | 70.5
36 | UGGUACUAGGGAGGAUAUGGGAAGAUACAUGAGGAUCACCCAUGUGUAAGAAUGCCGAGAGGCAACUAGAAGGCCCUAGUACCU | 56 | 6.58 | – | –
37 | AAAAAGCGAGGAUAUACAUGAGGAUCACCCAUGUGAGAGAAAAAAAGGAGAAAAAAAAGUAGAAGGCGCAAAAA | – | – | 61.6 | 72.2
38 | UUUUACAUAGGAUAUAGUUUGUUGUACAUGAGGAUCACCCAUGUUUUUGUUUGUGCUUUUCUAGAAGGAUGUUUCU | – | – | 29.2 | 25.4
39 | AGAGAGAGCACAGGAUAUCCGCACACAUGCAGCGGAGAAGGGUGACCUUUUUGCACAUGAGGAUCACCCAUGUCCAGCACCACG | 25.7 | 13.3 | – | –
40 | UUACUCAUGUAAGGAUAUGUAGCCGUUUCGGCUGCAGAAGGUACUAUAAUACAUGAGGAUCACCCAUGUCUAUAAAAUAAAGAC | 34.6 | 25.6 | – | –
41 | CGAUGUUAUGUCAGGAUAUGCGUUGCGAAAGCAAUGCAGAAGGGACAUGAGGAUCACCCAUGUCCUAACCAUCG | – | – | 12.3 | 25.1
42 | CCCUGAUUGAGAGGUAGGAGUGGUAGAAGGCGACCGGUGCCAGAUGACAUGAGGAUCACCCAUGUCGAGGAUAUACCACAGAAU | – | – | 6.7 | 12.2
43 | UGGCUACAUGAGGAUCACCCAUGUCAGGAUAUGCCGUUAAAUUAACAUCAACAUACGGGUAGAAGGGACUGCGU | – | – | 28.8 | 29.5
44 | ACUGUCCGAGAGAAGGGAACAUGAGGAUCACCCAUGUUACCUCACCUGGUGACGGAACUCCAAGUUCAGGAUAUCUCGAGCGGC | – | – | 4.85 | 5.98
45 | UAUUUAUAAUAUUUUAACAUGAGGAUCACCCAUGUCGCUAGACAGGAUAUAUUUUAUUUGUUUAAGUAGAAGGGUCGUAGAUUU | 166 | 138 | – | –
46 | AGCUAGUCAGGAUAUACGCGAACGAACGAAGCAGUGAAGGGACAUGAGGAUCACCCAUGUAGAAGGGACUAGCA | – | – | 27.1 | 53.7
47 | AUUAAACAUGAGGAUCACCCAUGUCAACAAAGUCGAGGAUAUGGGCAAAUAAAAUAAGAACCAGAAGGCGACUAAU | 22.8 | 16 | – | –
48 | AAGCACUGAUAAUAAUGUAGAAAUACAUGAGGAUCACCCAUGUAGGAUAUCGUCAGGAAUACUGACGAGAAGGACAUACAGUGC | – | – | 16.2 | 24.7
